Test results from ChEMBL document CHEMBL4680175, “Sulfonamide-based ring-fused analogues for CAN508 as novel carbonic anhydrase inhibitors endowed with antitumor activity: Design, synthesis, and in vitro biological evaluation” (Eur J Med Chem, 2020).
Calls of active or inactive are those of the source. The rule behind the calls is not given here.

How the values were obtained:
[1] = system: SK-MEL-2; assay: Antitumor activity against human SK-MEL-2 cells assessed as cell growth inhibition at 10 uM incubated for 48 hrs by sulforhodamine B assay; assay type: functional; conditions: read-out: GI
Summary of the method: (§1)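 NCI Drug Evaluation Branch protocol: primary single-dose screen at 10 μM across a 57-line human cancer panel. Drug exposure is 48 h. Cell growth and viability are read by sulforhodamine B assay. Data are given as a mean graph of percent growth of treated cells and reported as percentage growth inhibition (GI%).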

[2] = system: BT-549; assay: Antitumor activity against human BT-549 cells assessed as cell growth inhibition at 10 uM incubated for 48 hrs by sulforhodamine B assay; assay type: functional; conditions: read-out: GI; summary of the method: as §1
[3] = system: SF-268; assay: Antitumor activity against human SF268 cells assessed as cell growth inhibition at 10 uM incubated for 48 hrs by sulforhodamine B assay; assay type: functional; conditions: read-out: GI; summary of the method: as §1
[4] = system: Malme-3M; assay: Antitumor activity against human MALME-3M cells assessed as cell growth inhibition at 10 uM incubated for 48 hrs by sulforhodamine B assay; assay type: functional; conditions: read-out: GI; summary of the method: as §1
[5] = system: UO-31; assay: Antitumor activity against human UO-31 cells assessed as cell growth inhibition at 10 uM incubated for 48 hrs by sulforhodamine B assay; assay type: functional; conditions: read-out: GI
Summary of the method: (§2)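 NCI one-dose screen: 57-cell-line panel exposed at 10 μM for 48 h, Drug Evaluation Branch protocol. Growth and viability read by sulforhodamine B; data given as percent growth inhibition from the mean-graph of percent growth of treated cells.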

[6] = system: PC-3; assay: Antitumor activity against human PC-3 cells assessed as cell growth inhibition at 10 uM incubated for 48 hrs by sulforhodamine B assay; assay type: functional; conditions: read-out: GI; summary of the method: as §1
[7] = system: MDA-MB-468; assay: Antitumor activity against human MDA-MB-468 cells assessed as cell growth inhibition at 10 uM incubated for 48 hrs by sulforhodamine B assay; assay type: functional; conditions: read-out: GI; summary of the method: as §1
[8] = target: Cyclin-dependent kinase 2/cyclin E1 (Homo sapiens, UniProt P24941); assay: Inhibition of CDK2/cyclin E (unknown origin) expressed in baculovirus infected Sf21 insect cells using histone H1 as substrate in presence of [gamma33P]ATP
[9] = system: OVCAR-3; assay: Antitumor activity against human OVCAR-3 cells assessed as cell growth inhibition at 10 uM incubated for 48 hrs by sulforhodamine B assay; assay type: functional; conditions: read-out: GI; summary of the method: as §1
[10] = system: SNB-75; assay: Antitumor activity against human SNB-75 cells assessed as cell growth inhibition at 10 uM incubated for 48 hrs by sulforhodamine B assay; assay type: functional; conditions: read-out: GI; summary of the method: as §2
[11] = system: HOP-92; assay: Antitumor activity against human HOP92 cells assessed as cell growth inhibition at 10 uM incubated for 48 hrs by sulforhodamine B assay; assay type: functional; conditions: read-out: GI; summary of the method: as §1
[12] = target: Carbonic anhydrase 12 (Homo sapiens, UniProt O43570); assay: Inhibition of recombinant human carbonic anhydrase 12 preincubated with enzyme for 15 mins by phenol red dye based stopped flow CO2 hydrase assay
[13] = system: KM12; assay: Antitumor activity against human KM12 cells assessed as cell growth inhibition at 10 uM incubated for 48 hrs by sulforhodamine B assay; assay type: functional; conditions: read-out: GI; summary of the method: as §1
[14] = system: SK-MEL-5; assay: Antitumor activity against human SK-MEL-5 cells assessed as cell growth inhibition at 10 uM incubated for 48 hrs by sulforhodamine B assay; assay type: functional; conditions: read-out: GI; summary of the method: as §1
[15] = system: SN12C; assay: Antitumor activity against human SN12C cells assessed as cell growth inhibition at 10 uM incubated for 48 hrs by sulforhodamine B assay; assay type: functional; conditions: read-out: GI; summary of the method: as §1
[16] = system: SF-539; assay: Antitumor activity against human SF539 cells assessed as cell growth inhibition at 10 uM incubated for 48 hrs by sulforhodamine B assay; assay type: functional; conditions: read-out: GI; summary of the method: as §1
[17] = system: T47D; assay: Antitumor activity against human T-47D cells assessed as cell growth inhibition at 10 uM incubated for 48 hrs by sulforhodamine B assay; assay type: functional; conditions: read-out: GI; summary of the method: as §2
[18] = system: MOLT-4; assay: Antitumor activity against human MOLT4 cells assessed as cell growth inhibition at 10 uM incubated for 48 hrs by sulforhodamine B assay; assay type: functional; conditions: read-out: GI; summary of the method: as §1
[19] = system: NCI/ADR-RES; assay: Antitumor activity against human NCI/ADR-RES cells assessed as cell growth inhibition at 10 uM incubated for 48 hrs by sulforhodamine B assay; assay type: functional, cell-based; summary of the method: as §1
[20] = system: HCT-116; assay: Antitumor activity against human HCT116 cells assessed as cell growth inhibition at 10 uM incubated for 48 hrs by sulforhodamine B assay; assay type: functional; conditions: read-out: GI; summary of the method: as §1
[21] = target: Carbonic anhydrase 2 (Homo sapiens, UniProt P00918); assay: Inhibition of recombinant human carbonic anhydrase 2 preincubated with enzyme for 15 mins by phenol red dye based stopped flow CO2 hydrase assay
[22] = system: MDA-MB-231; assay: Antitumor activity against human MDA-MB-231/ATCC cells assessed as cell growth inhibition at 10 uM incubated for 48 hrs by sulforhodamine B assay; assay type: functional; conditions: read-out: GI; summary of the method: as §1
[23] = target: CDK9/cyclin T1 (Homo sapiens, UniProt P50750); assay: Inhibition of human full-length N-terminal GST/His6-tagged CDK9 (1 to 372 residues)/His6-tagged Cyclin-T1 (1 to 726 residues) expressed in sf9 cells using (YSPTSPS)2KK peptide as substrate in presence of [gamma33P]ATP
[24] = system: LOX IMVI; assay: Antitumor activity against human LOX IMVI cells assessed as cell growth inhibition at 10 uM incubated for 48 hrs by sulforhodamine B assay; assay type: functional; conditions: read-out: GI; summary of the method: as §1
[25] = target: Carbonic anhydrase 9 (Homo sapiens, UniProt Q16790); assay: Inhibition of recombinant human carbonic anhydrase 9 preincubated with enzyme for 15 mins by phenol red dye based stopped flow CO2 hydrase assay
[26] = system: NCI-H460; assay: Antitumor activity against human NCI-H460 cells assessed as cell growth inhibition at 10 uM incubated for 48 hrs by sulforhodamine B assay; assay type: functional; conditions: read-out: GI; summary of the method: as §1
[27] = system: NCI-H226; assay: Antitumor activity against human NCI-H226 assessed as cell growth inhibition at 10 uM incubated for 48 hrs by sulforhodamine B assay; assay type: functional; conditions: read-out: GI; summary of the method: as §1
[28] = system: RXF 393; assay: Antitumor activity against human RXF 393 cells assessed as cell growth inhibition at 10 uM incubated for 48 hrs by sulforhodamine B assay; assay type: functional; conditions: read-out: GI; summary of the method: as §1
[29] = system: OVCAR-8; assay: Antitumor activity against human OVCAR-8 cells assessed as cell growth inhibition at 10 uM incubated for 48 hrs by sulforhodamine B assay; assay type: functional; conditions: read-out: GI; summary of the method: as §1
[30] = target: Carbonic anhydrase 1 (Homo sapiens, UniProt P00915); assay: Inhibition of recombinant human carbonic anhydrase 1 preincubated with enzyme for 15 mins by phenol red dye based stopped flow CO2 hydrase assay
[31] = system: U-251; assay: Antitumor activity against human U251 cells assessed as cell growth inhibition at 10 uM incubated for 48 hrs by sulforhodamine B assay; assay type: functional; conditions: read-out: GI; summary of the method: as §2
[32] = system: K562; assay: Antitumor activity against human K562 cells assessed as cell growth inhibition at 10 uM incubated for 48 hrs by sulforhodamine B assay; assay type: functional; conditions: read-out: GI; summary of the method: as §1
[33] = system: MCF7; assay: Antitumor activity against human MCF7 cells assessed as cell growth inhibition at 10 uM incubated for 48 hrs by sulforhodamine B assay; assay type: functional; conditions: read-out: GI; summary of the method: as §1
[34] = system: IGROV-1; assay: Antitumor activity against human IGROV1 cells assessed as cell growth inhibition at 10 uM incubated for 48 hrs by sulforhodamine B assay; assay type: functional; conditions: read-out: GI; summary of the method: as §1
[35] = system: Hs-578T; assay: Antitumor activity against human HS 578T cells assessed as cell growth inhibition at 10 uM incubated for 48 hrs by sulforhodamine B assay; assay type: functional; conditions: read-out: GI; summary of the method: as §1
[36] = system: CAKI-1; assay: Antitumor activity against human CAKI-1 cells assessed as cell growth inhibition at 10 uM incubated for 48 hrs by sulforhodamine B assay; assay type: functional; conditions: read-out: GI; summary of the method: as §1
[37] = system: NCI-H322M; assay: Antitumor activity against human NCI-H322M cells assessed as cell growth inhibition at 10 uM incubated for 48 hrs by sulforhodamine B assay; assay type: functional; conditions: read-out: GI; summary of the method: as §1

Sequence of CDK9/cyclin T1 (O60563 whole entry, the tested form may be a part): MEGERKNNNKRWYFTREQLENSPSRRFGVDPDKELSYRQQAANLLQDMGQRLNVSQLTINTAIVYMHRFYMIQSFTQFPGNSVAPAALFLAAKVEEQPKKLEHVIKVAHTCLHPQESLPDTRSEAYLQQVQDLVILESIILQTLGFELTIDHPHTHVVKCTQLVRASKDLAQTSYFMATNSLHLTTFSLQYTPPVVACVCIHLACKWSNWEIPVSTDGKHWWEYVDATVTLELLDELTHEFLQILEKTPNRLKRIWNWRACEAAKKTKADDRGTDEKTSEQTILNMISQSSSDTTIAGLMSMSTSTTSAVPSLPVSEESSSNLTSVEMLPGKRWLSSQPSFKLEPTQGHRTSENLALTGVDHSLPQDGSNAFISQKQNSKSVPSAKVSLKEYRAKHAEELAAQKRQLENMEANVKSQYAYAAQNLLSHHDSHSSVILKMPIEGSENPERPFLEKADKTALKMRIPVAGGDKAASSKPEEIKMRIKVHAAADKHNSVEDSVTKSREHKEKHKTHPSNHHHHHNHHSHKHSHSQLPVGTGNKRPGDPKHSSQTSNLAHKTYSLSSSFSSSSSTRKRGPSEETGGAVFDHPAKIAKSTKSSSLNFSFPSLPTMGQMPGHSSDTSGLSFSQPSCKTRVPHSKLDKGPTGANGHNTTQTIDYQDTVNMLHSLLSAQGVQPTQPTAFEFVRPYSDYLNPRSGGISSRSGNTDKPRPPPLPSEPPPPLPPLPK
Sequence of CDK9/cyclin T1 (P50750 whole entry, the tested form may be a part): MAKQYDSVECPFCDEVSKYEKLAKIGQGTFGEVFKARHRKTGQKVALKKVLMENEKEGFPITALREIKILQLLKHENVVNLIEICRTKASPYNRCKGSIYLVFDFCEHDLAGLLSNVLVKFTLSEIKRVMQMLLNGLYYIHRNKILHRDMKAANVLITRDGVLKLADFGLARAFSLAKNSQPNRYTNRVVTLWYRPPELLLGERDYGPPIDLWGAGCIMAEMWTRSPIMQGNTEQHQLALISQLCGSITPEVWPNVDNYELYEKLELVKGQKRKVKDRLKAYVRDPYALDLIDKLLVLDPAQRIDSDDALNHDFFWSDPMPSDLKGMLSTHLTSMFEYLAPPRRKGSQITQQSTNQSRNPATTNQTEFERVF
Sequence of Carbonic anhydrase 1 (P00915 whole entry): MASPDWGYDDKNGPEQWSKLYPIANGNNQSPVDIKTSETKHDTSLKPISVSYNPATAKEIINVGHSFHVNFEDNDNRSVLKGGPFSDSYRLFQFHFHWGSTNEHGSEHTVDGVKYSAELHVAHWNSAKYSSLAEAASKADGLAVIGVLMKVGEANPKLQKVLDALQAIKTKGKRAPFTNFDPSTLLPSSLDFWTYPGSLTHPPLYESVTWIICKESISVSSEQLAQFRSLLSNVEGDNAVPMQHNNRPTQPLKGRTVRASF
Sequence of Carbonic anhydrase 12 (O43570 whole entry): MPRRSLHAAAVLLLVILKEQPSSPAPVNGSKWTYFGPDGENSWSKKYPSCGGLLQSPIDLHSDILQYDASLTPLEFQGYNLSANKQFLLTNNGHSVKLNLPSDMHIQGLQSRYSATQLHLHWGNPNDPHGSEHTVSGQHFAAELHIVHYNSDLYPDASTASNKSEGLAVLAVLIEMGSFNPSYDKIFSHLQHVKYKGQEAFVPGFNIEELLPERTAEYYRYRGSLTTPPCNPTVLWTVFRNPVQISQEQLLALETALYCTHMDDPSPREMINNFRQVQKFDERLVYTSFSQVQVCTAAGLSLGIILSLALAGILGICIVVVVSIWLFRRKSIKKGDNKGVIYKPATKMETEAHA

Cc1ccc(-c2nc3c(/N=N/c4ccc(S(N)(=O)=O)cc4)c(N)nn3c(N)c2C#N)cc1
inhibition of growth at 10 µM [1]: 73%
inhibition of growth at 10 µM [2]: 44%
inhibition of growth at 10 µM [3]: 65%
inhibition of growth at 10 µM [4]: 51%
inhibition of growth at 10 µM [5]: 31%
inhibition of growth at 10 µM [6]: 68%
inhibition of growth at 10 µM [7]: 94%
IC50 [8]: 11600 nM
inhibition of growth at 10 µM [9]: 76%
inhibition of growth at 10 µM [10]: 51%
inhibition of growth at 10 µM [11]: 80%
Ki [12]: 48.8 nM
inhibition of growth at 10 µM [13]: 71%
inhibition of growth at 10 µM [14]: 152%
inhibition of growth at 10 µM [15]: 67%
inhibition of growth at 10 µM [16]: 69%
inhibition of growth at 10 µM [17]: 66%
inhibition of growth at 10 µM [18]: 96%
Activity [19]: inactive
inhibition of growth at 10 µM [20]: 86%
Ki [21]: 638 nM
inhibition of growth at 10 µM [22]: 60%
IC50 [23]: > 12500 nM
inhibition of growth at 10 µM [24]: 78%
Ki [25]: 44.3 nM
inhibition of growth at 10 µM [26]: 72%
inhibition of growth at 10 µM [27]: 35%
inhibition of growth at 10 µM [28]: 72%
inhibition of growth at 10 µM [29]: 56%
Ki [30]: 3530 nM
inhibition of growth at 10 µM [31]: 68%
inhibition of growth at 10 µM [32]: 80%
inhibition of growth at 10 µM [33]: 72%
inhibition of growth at 10 µM [34]: 63%
inhibition of growth at 10 µM [35]: 61%
inhibition of growth at 10 µM [36]: 59%
inhibition of growth at 10 µM [37]: 34%

Nc1nn2cc(-c3ccc(Br)cc3)[nH]c2c1/N=N/c1ccc(S(N)(=O)=O)cc1
inhibition of growth at 10 µM [1]: 53%
inhibition of growth at 10 µM [2]: 25%
inhibition of growth at 10 µM [3]: 42%
inhibition of growth at 10 µM [4]: 64%
inhibition of growth at 10 µM [5]: 74%
inhibition of growth at 10 µM [6]: 39%
inhibition of growth at 10 µM [7]: 51%
IC50 [8]: > 12500 nM
inhibition of growth at 10 µM [9]: 27%
inhibition of growth at 10 µM [10]: 64%
inhibition of growth at 10 µM [11]: 29%
Ki [12]: 52.8 nM
inhibition of growth at 10 µM [13]: 39%
inhibition of growth at 10 µM [14]: 45%
inhibition of growth at 10 µM [15]: 58%
inhibition of growth at 10 µM [16]: 42%
inhibition of growth at 10 µM [17]: 46%
inhibition of growth at 10 µM [18]: 42%
Activity [19]: inactive
inhibition of growth at 10 µM [20]: 62%
Ki [21]: 49.3 nM
inhibition of growth at 10 µM [22]: 43%
IC50 [23]: > 12500 nM
inhibition of growth at 10 µM [24]: 64%
Ki [25]: 44.9 nM
inhibition of growth at 10 µM [26]: 62%
inhibition of growth at 10 µM [28]: 55%
inhibition of growth at 10 µM [29]: 37%
Ki [30]: 1590 nM
inhibition of growth at 10 µM [31]: 38%
inhibition of growth at 10 µM [32]: 38%
inhibition of growth at 10 µM [33]: 33%
inhibition of growth at 10 µM [34]: 72%
inhibition of growth at 10 µM [35]: 54%
inhibition of growth at 10 µM [36]: 82%
inhibition of growth at 10 µM [37]: 65%
